Source: ChEMBL document CHEMBL1131446, “New 1,4-dihydropyridines conjugated to furoxanyl moieties, endowed with both nitric oxide-like and calcium channel antagonist vasodilator activities” (J Med Chem, 1998)

Tests used:
[1] = target: T1, Voltage-dependent L-type calcium channel subunit alpha-1D (Rattus norvegicus, UniProt P27732); assay: Inhibitory concentration for L-type [Ca2+] channels was measured through displacement of [3H]nitrendipine on rat cortex homogenates.; type: tissue-based
[2] = target: T1, Voltage-dependent L-type calcium channel subunit alpha-1D; assay: Binding affinity for L-type [Ca2+] channels was measured through displacement of [3H]nitrendipine on rat cortex homogenates.; type: tissue-based
Rattus norvegicus [3] = species on record: Rattus norvegicus; assay: […]; type: functional
Summary of the method: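 Nitrite formation measured as an index of NO release. Compound incubated in pH 7.4 buffer with a 50-fold molar excess of L-cysteine at 37 °C. After 1 h, nitrite was detected by the Griess reaction. Values are expressed as % NO₂⁻ (mol/mol).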

Rattus norvegicus [4] = species on record: Rattus norvegicus; assay: Vasodilator activity was measured on rat aorta in the presence of methylene blue (MB).
Rattus norvegicus [5] = species on record: Rattus norvegicus; assay: Vasodilator activity was measured on rat aorta.

T1 sequence (P27732 whole entry): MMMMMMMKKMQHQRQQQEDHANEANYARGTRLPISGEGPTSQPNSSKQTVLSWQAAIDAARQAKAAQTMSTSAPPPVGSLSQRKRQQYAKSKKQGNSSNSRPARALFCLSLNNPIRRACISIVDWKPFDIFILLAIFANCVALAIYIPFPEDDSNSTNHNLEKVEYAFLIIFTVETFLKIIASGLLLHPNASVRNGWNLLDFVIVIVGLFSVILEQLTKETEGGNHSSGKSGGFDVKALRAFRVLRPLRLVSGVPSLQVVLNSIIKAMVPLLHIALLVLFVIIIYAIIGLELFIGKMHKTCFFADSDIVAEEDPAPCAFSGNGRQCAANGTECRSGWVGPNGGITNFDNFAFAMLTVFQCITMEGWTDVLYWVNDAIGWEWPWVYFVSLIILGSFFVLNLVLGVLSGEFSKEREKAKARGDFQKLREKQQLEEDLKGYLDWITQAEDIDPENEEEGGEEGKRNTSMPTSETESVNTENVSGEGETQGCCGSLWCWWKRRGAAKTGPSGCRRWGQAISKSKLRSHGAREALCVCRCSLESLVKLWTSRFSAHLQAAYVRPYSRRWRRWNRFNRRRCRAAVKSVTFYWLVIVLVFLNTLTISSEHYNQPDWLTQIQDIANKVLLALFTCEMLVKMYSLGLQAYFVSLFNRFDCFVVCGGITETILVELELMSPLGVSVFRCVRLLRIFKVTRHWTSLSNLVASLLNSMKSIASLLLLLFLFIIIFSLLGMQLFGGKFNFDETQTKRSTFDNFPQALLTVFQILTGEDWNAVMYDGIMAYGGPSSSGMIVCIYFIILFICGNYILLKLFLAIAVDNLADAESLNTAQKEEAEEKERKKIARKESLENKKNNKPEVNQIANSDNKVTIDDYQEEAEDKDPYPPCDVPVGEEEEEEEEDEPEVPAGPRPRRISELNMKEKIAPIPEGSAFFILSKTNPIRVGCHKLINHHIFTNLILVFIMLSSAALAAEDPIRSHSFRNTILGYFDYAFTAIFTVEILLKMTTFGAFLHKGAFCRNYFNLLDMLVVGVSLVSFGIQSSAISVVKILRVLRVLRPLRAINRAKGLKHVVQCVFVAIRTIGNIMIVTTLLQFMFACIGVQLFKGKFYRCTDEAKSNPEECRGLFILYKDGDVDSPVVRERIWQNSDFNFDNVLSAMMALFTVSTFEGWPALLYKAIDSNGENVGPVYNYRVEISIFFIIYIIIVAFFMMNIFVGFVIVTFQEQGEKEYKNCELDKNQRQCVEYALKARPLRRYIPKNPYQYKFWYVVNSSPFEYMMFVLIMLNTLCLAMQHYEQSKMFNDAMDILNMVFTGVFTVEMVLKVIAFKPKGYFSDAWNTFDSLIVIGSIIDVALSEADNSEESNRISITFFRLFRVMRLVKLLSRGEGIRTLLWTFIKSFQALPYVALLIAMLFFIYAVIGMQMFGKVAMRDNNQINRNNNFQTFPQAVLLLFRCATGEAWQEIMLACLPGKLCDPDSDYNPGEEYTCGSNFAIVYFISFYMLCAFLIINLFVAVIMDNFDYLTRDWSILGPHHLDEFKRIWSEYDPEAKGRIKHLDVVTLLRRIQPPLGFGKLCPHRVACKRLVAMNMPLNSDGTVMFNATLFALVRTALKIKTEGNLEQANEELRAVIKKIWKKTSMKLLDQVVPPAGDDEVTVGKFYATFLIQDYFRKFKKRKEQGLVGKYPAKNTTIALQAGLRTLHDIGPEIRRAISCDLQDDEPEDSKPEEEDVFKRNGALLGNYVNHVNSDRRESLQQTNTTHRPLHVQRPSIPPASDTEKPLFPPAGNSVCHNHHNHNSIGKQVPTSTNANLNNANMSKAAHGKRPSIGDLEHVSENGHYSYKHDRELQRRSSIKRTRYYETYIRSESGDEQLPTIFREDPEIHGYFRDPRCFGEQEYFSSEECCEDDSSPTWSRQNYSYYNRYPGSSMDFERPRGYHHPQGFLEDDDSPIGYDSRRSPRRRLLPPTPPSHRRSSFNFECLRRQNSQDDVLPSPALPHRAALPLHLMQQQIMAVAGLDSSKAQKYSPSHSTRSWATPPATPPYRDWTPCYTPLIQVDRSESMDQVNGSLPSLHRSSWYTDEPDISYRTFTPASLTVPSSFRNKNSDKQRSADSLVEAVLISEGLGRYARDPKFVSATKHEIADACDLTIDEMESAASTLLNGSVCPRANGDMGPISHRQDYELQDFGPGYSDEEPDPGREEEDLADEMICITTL

SMILES	IC50 [1]	Ki [2]	Nitric oxide (Rattus norvegicus [3])	EC50 iGC (Rattus norvegicus [4])	EC50 (Rattus norvegicus [5])
COC(=O)C1=C(C)N=C(C)/C(=C(/O)OC)C1c1ccccc1OCc1no[n+]([O-])c1C#N (centres undefined)	27 nM	21 nM	40.8%	22 nM	4.4 nM
COC(=O)C1=C(C)N=C(C)/C(=C(/O)OC)C1c1cccc(OCc2c(C)no[n+]2[O-])c1 (centres undefined)	610 nM	280 nM	<0.5%	400 nM	400 nM
COC(=O)C1=C(C)N=C(C)/C(=C(/O)OC)C1c1ccccc1OCc1nonc1C(N)=O (centres undefined)	880 nM	400 nM	–	910 nM	970 nM
COC(=O)C1=C(C)N=C(C)/C(=C(/O)OC)C1c1ccccc1OCc1no[n+]([O-])c1C(N)=O (centres undefined)	1500 nM	670 nM	13%	940 nM	550 nM
COC(=O)C1=C(C)N=C(C)/C(=C(/O)OC)C1c1ccccc1OCc1nonc1C (centres undefined)	59 nM	27 nM	–	46 nM	41 nM
COC(=O)C1=C(C)N=C(C)/C(=C(/O)OC)C1c1ccccc1OCc1no[n+]([O-])c1C (centres undefined)	40 nM	18 nM	0.9%	46 nM	43 nM
COC(=O)C1=C(C)N=C(C)/C(=C(/O)OC)C1c1cccc(OCc2nonc2C#N)c1 (centres undefined)	590 nM	270 nM	–	300 nM	310 nM
COC(=O)C1=C(C)N=C(C)/C(=C(/O)OC)C1c1cccc(OCc2c(C#N)no[n+]2[O-])c1 (centres undefined)	500 nM	220 nM	31.5%	–	11 nM
COC(=O)C1=C(C)N=C(C)/C(=C(/O)OC)C1c1cccc(OCCO[N+](=O)[O-])c1 (centres undefined)	970 nM	440 nM	<0.5%	750 nM	750 nM
COC(=O)C1=C(C)N=C(C)/C(=C(/O)OC)C1c1ccccc1OCc1nonc1C#N (centres undefined)	10 nM	4.7 nM	–	6.6 nM	6.6 nM
COC(=O)C1=C(C)N=C(C)/C(=C(/O)OC)C1c1cccc(OCc2nonc2C)c1 (centres undefined)	720 nM	320 nM	–	620 nM	640 nM
COC(=O)C1=C(C)N=C(C)/C(=C(/O)OC)C1c1cccc(OCc2nonc2C(N)=O)c1 (centres undefined)	5100 nM	2300 nM	–	3300 nM	3500 nM
COC(=O)C1=C(C)N=C(C)/C(=C(/O)OC)C1c1cccc(OCc2no[n+]([O-])c2C#N)c1 (centres undefined)	500 nM	230 nM	43.8%	–	3.3 nM
COC(=O)C1=C(C)N=C(C)/C(=C(/O)OC)C1c1ccccc1OCc1c(C(N)=O)no[n+]1[O-] (centres undefined)	780 nM	350 nM	12.3%	640 nM	560 nM
COC(=O)C1=C(C)N=C(C)/C(=C(/O)OC)C1c1cccc(OCc2no[n+]([O-])c2C(N)=O)c1 (centres undefined)	2000 nM	920 nM	6%	1500 nM	710 nM
COC(=O)C1=C(C)N=C(C)/C(=C(/O)OC)C1c1cccc(OCc2c(C(N)=O)no[n+]2[O-])c1 (centres undefined)	3600 nM	1600 nM	7.6%	3700 nM	1200 nM
COC(=O)C1=C(C)N=C(C)/C(=C(/O)OC)C1c1ccccc1OCc1c(C)no[n+]1[O-] (centres undefined)	72 nM	32 nM	1.8%	76 nM	78 nM
COC(=O)C1=C(C)N=C(C)/C(=C(/O)OC)C1c1cccc(OCc2no[n+]([O-])c2C)c1 (centres undefined)	820 nM	370 nM	<0.5%	540 nM	500 nM
COC(=O)C1=C(C)N=C(C)/C(=C(/O)OC)C1c1ccccc1OCCO[N+](=O)[O-] (centres undefined)	85 nM	38 nM	<0.5%	54 nM	56 nM
COC(=O)C1=C(C)N=C(C)/C(=C(/O)OC)C1c1ccccc1OCc1c(C#N)no[n+]1[O-] (centres undefined)	67 nM	30 nM	24%	50 nM	9.4 nM
COC(=O)C1=C(C)NC(C)=C(C(=O)OC)C1c1ccccc1[N+](=O)[O-] [NIFEDIPINE]	–	–	–	3.4 nM	3.2 nM
